# E-sel inducer = E-selectin induction on HUVECs; P16581; HUVEC E-selectin immunofluorescence imaging; normalized: neutral wells 0, TNF-alpha wells 100; activation, % at 7.58 µM; 0.37% of 260,000 active; AID 686992;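 active = mean E-selectin-positive cell signal at least 10% of the positive control, reached in at least 60% of replicates, without over 20% cell loss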
#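 Read-out: % PE-positive cells | Test system: HUVEC | Doses: One compound dose added by pin transfer | Buffer or medium: EGM-2 over gelatin coat | Signal: Immunofluorescence imaging | Benchmarks: TNF-alpha, DMSO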
# PglD inh = PglD (C. jejuni) enzyme inhibition; inhibition, % at 12.5 µM; 0.098% of 360,000 active; AID 602405; purified PglD enzyme, DTNB colorimetric CoA detection; in the data active = inhibition above about 16%, passing the limit was not always enough
# RAD52 anneal inh = inhibitors of human RAD52 DNA annealing. 0.46% of 360,000 active. inhibition, % at 18.7 µM. recombinant RAD52 DNA annealing, FRET fluorescence. P43351. AID 651710;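 active = every replicate showing at least 50% inhibition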
# XiGFP reactiv = X-chromosome reactivation activator | 0.055% of 360,000 active | activation, % at 7.58 µM | XiGFP mouse fibroblasts, % GFP-positive cells imaging, 3 d; cells co-treated with 5-aza-dC sensitizer; scaled so ellipticine positive control = 100%;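 active = mean normalized replicate activation at least 10% and every replicate at or above 10%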;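 also: 0% = median of on-plate neutral control wells and 100% = ellipticine 6 µM median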
#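 Material: SV40-immortalized XiGFP fibroblast cells, line 68-5-11 | Buffer or medium: DMEM containing 5-aza-dC | Dosing: One concentration, pinned | Times: 3 d treatment, 15 min room-temperature fixation | Controls: Ellipticine 6 µM positive control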
# RAD54 branch = RAD54 (human) branch migration inhibition | inhibition, % at 10.4 µM | Q92698 | 0.14% of 360,000 active | RAD54 Holliday junction branch migration, FAM/BHQ fluorescence | AID 602329;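 active = mean normalized replicate activity at least 40 and at least half of replicates scoring 40 or more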;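 also: 0% = median of neutral control wells and 100% = median of positive control wells; inhibitors cause a drop in the FAM fluorescence signal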
# Target sequence (Q92698 whole entry, looked up): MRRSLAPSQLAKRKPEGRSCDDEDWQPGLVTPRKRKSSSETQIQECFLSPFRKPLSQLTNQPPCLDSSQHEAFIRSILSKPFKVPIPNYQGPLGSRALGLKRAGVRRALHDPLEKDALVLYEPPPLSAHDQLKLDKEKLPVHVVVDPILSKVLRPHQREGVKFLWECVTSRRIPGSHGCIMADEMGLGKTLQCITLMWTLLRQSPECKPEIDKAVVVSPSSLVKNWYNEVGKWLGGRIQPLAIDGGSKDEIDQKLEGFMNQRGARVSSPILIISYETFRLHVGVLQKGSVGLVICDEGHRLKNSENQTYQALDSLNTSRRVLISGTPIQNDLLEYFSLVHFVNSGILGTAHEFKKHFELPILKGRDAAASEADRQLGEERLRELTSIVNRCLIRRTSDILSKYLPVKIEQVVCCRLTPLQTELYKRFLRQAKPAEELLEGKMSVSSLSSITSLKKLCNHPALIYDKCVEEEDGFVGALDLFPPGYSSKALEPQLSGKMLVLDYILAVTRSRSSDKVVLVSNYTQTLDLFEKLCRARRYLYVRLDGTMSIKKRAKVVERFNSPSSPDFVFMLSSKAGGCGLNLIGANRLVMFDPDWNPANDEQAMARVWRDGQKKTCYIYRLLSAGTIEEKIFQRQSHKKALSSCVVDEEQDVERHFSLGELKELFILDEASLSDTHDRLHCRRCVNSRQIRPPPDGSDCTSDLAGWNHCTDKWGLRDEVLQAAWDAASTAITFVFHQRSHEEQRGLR
# rRNA inh HTS = inhibitors of bacterial rRNA selective over humanized ribosomes. E. coli WT GFP vs humanized-ribosome RFP mutants, fluorescence, 24 h; active compounds read low; DMSO median 0, no signal -100. GFP signal change (wild-type ribosome), % (test concentration not listed). 1.6% of 350,000 active. AID 720706;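 active = significant combined selectivity score with lowered wild-type GFP, culture density cut under 30%, mutant RFP and density less affected; inactive = any of these conditions unmet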
# * = called active by the depositor; i = inactive; ? = inconclusive; . = no result given; ! = not active in a repeat. An excerpt weighted towards active compounds, which were near 2% of everything screened.
SMILES,E-sel inducer,PglD inh,RAD52 anneal inh,XiGFP reactiv,RAD54 branch,rRNA inh HTS
C[C@@H]1CN([C@@H](C)CO)C(=O)c2cc(NC(=O)c3ccccc3)ccc2O[C@@H](C)CCCCO[C@H]1CN(C)C(=O)Nc1ccccc1,.,4,-53,0,-17,-2
Cc1ccc(S(=O)(=O)Nc2ccc3c(c2)CC(=O)N([C@H](C)CO)C[C@@H](C)[C@@H](CN(C)C(=O)Nc2ccccc2)O3)cc1,.,5,10,-1,5,-1
O=C(NNC(=O)C1CCCCC1)c1ccc(Br)cc1,-2,.,-5,0,.,-24*
COC(=O)[C@H](Cc1ccccc1)NC(=O)N1CCN(c2ccc(F)cc2)CC1,0,-6,-1,0,0,-20*
Cc1ccc2c(c1)c(/C=C/c1cc[n+](C)cc1)c(C)n2C,1,12,i,106*,i,68
O=S(=O)(c1ccc(-c2ccccc2)cc1)N1[C@@H]2CNC[C@H]1C2c1ccc(-c2cccnc2)cc1 (stereo partly specified),0,.,66*,0,.,-36
C[C@H](CO)N1C[C@H](C)[C@@H](CN(C)Cc2ccc(Cl)c(Cl)c2)Oc2ccc(NC(=O)CCCN(C)C)cc2CC1=O,-2,10,59*,0,20,-60
COc1cc(Br)cc(CN2CCN(C/C=C/c3ccccc3)CC2)c1O,.,4,3,.,0,-34*
COCC(=O)N1C[C@H](C)[C@@H](OC)CN(C)C(=O)c2cc(NC(=O)Nc3ccccc3)ccc2OC[C@H]1C,0,2,3,0,10,2
Cc1ccc(NC(N)=S)cc1C,0,-2,4,0,-2,5
Cc1cc(C(=O)CSc2nnnn2-c2ccc(O)cc2)c(C)n1C,.,.,-18,0,.,-26*
C[C@@H]1CN([C@H](C)CO)C(=O)c2cc(NC(=O)c3ccncc3)ccc2O[C@@H](C)CCCCO[C@@H]1CN(C)Cc1ccc(C(=O)O)cc1,0,4,100*,0,-3,4
Cc1ccc(-c2csc(NC(=O)CCNC(=O)c3ccco3)n2)cc1,3,.,-24,0,.,-36*
C[C@@H]1CCCCO[C@H](CN(C)C(=O)Nc2cccc3ccccc23)[C@H](C)CN([C@H](C)CO)C(=O)c2cc(NS(=O)(=O)c3ccc(Cl)cc3)ccc2O1,.,-2,-1,0,-4,2
COc1ccc(-c2cc(C(=O)NN)[nH]n2)cc1OC,4,.,12,0,.,-22*
CSCCC(NS(=O)(=O)c1ccccc1)C(=O)OCc1cc(=O)oc2cc(O)ccc12 (stereo unspecified),.,2,-18,0,1,-22*
COc1cccc(NC(=O)COc2cccc(-n3cnnn3)c2)c1,.,.,-17,0,.,2
Cc1ccc(NC(=O)C2CCN(c3ncnc4c3nc3n4CCCCC3)CC2)cc1Cl,.,6,-24,0,-4,0
COc1ccc(S(=O)(=O)Nc2cccc3c2O[C@@H](CN(C)C(=O)Nc2ccc(F)cc2)[C@@H](C)CN([C@@H](C)CO)C3=O)cc1,0,11,-19,-1,0,5
COc1ccc(-c2cc(C(=O)OCc3ccccn3)c3ccccc3n2)cc1,.,-3,-7,0,-3,-34*
Nc1nc(Nc2ccccc2)nc(NCc2ccccc2)c1[N+](=O)[O-],0,.,7,0,.,-15*
O=S(=O)(NCC1CCCO1)c1ccc(-c2ccc(Cl)cc2)cc1 (stereo unspecified),0,.,-14,0,.,-25*
Cc1cc(N2CCNC[C@@H]2C)ccc1N1CCS(=O)(=O)CC1,0,.,-38,0,.,11
C[C@@H](NC(=O)C[C@@H]1C=C[C@@H](NC(=O)Cc2ccccn2)[C@H](CO)O1)c1ccccc1,0,-2,-10,0,4,3
C[C@H](CO)N1C[C@H](C)[C@@H](CN(C)C(=O)NC2CCCCC2)Oc2c(NC(=O)c3ccc(-c4nccs4)cc3)cccc2C1=O,-4,-5,2,-1,2,-3
SMILES,E-sel inducer,PglD inh,RAD52 anneal inh,XiGFP reactiv,RAD54 branch,rRNA inh HTS
CC1([N+](=O)[O-])COC(c2cccc3ccccc23)OC1 (stereo unspecified),0,2,-12,0,10,-22*
O=C(NNc1nc2ccccc2s1)c1ccccc1F,.,1,-5,.,5,-41*
Cc1ccc(S(=O)(=O)N(C)c2ccccc2)cc1,.,-3,.,.,0,.
CC(C)C(OC(=O)c1ccccc1)c1nccc2ccccc12 (stereo unspecified),.,5,-4,0,2,-28*
O=C(C[C@@H]1CC[C@@H]2[C@H](COC[C@H](O)CN2Cc2cc(F)ccc2F)O1)N1CCc2ccccc2C1,0,-14,13,0,1,-7
C[C@H](CO)N1C[C@H](C)[C@H](CN(C)C(=O)Nc2ccc(F)cc2)Oc2ncc(C#Cc3ccccc3)cc2C1=O,1,.,.,0,.,-4
COc1ccc(S(=O)(=O)N(C)C[C@H]2Oc3ccc(NC(=O)Nc4c(C)noc4C)cc3C(=O)N([C@H](C)CO)C[C@@H]2C)cc1,55*!,-4,0,0,2,5
Cc1c(O)ccc2c(CN(C)Cc3ccccc3)cc(=O)oc12,0,-6,-5,0,8,-25*
Cc1cccc(OCCCSc2nc3ccccc3[nH]2)c1,.,-3,.,.,15,.
CC1CCN(Cc2c(C(=O)N/N=C/c3cc(Br)ccc3O)nnn2-c2nonc2N)CC1,.,4,2,0,-1,5
C[C@H]1CN(C)C(=O)c2cc(NS(C)(=O)=O)ccc2O[C@@H]1CN(C)S(C)(=O)=O,.,.,.,0,.,-1
C[C@H](O)C#Cc1ccc2c(c1)O[C@H](CN(C)CC1CC1)[C@H](C)CN([C@H](C)CO)S2(=O)=O,0,.,.,-1,.,-4
NC(N)=NN=C1c2ccccc2-c2ccccc21,0,7,43,0,82*,-8
CCOC(=O)c1sc(-c2ccc(Cl)cc2Cl)nc1O,.,.,-15,0,.,-29*
O=C(CNC(=S)N(Cc1ccccc1F)C1CCCCC1)NCC1CCCO1 (stereo unspecified),?,.,-14,0,.,-32*
C[C@@H]1CN([C@@H](C)CO)C(=O)c2cccc(NC(=O)NC3CCCCC3)c2O[C@H]1CN(C)C(=O)Nc1ccc2c(c1)OCO2,0,2,9,0,-7,-2
O=C(C[C@H]1CC[C@@H](NC(=O)CC2CC2)[C@@H](CO)O1)NCC(F)(F)F,0,2,12,1,-1,1
COc1ccc(NC(=O)Nc2ccc3c(c2)C(=O)N([C@H](C)CO)C[C@H](C)[C@@H](CN(C)C(=O)CCCN(C)C)OCCCC[C@@H](C)O3)cc1,0,1,22,0,5,1

# Screening results as filed in PubChem BioAssay.
